# In paper PMC11390321 (Cancer chemotherapy and pharmacology, 2024):
# Like-named read-outs stand apart in the source and are kept apart here.
# Experiments:
# [1] = clinical; cited from earlier work
# [2] = type: in vivo, BALB/c mice; details: for clearance: CL
# [3] = tested on: breast cancer resistance protein (Bcrp/Abcg2); details: on the BBB; cited from earlier work
# [4] = clinical; cited from earlier work; remark: listed apart in the source
# [5] = Plasma protein binding by rapid equilibrium dialysis; type: in vitro ADME; details: BALB/c, mouse
# In short: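 Rapid equilibrium dialysis: freshly spiked BALB/c mouse plasma against PBS, 37 °C for 24 h. Test compound at 300–100,000 ng/mL with <0.1% final organic solvent, triplicate. Fraction unbound in plasma determined from chamber concentrations.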
# [6] = BALB/c, mouse, bone marrow, iv, 20 mg/kg
# [7] = BALB/c, mouse, brain, iv, 20 mg/kg
# [8] = BALB/c, mouse, draining lymph node, iv, 20 mg/kg
# [9] = BALB/c, mouse, esophagus, iv, 20 mg/kg
# [10] = BALB/c, mouse, fat, iv, 20 mg/kg
# [11] = BALB/c, mouse, heart, iv, 20 mg/kg
# [12] = BALB/c, mouse, kidney, iv, 20 mg/kg
# [13] = BALB/c, mouse, liver, iv, 20 mg/kg
# [14] = BALB/c, mouse, lung, iv, 20 mg/kg
# [15] = BALB/c, mouse, non-draining lymph node, iv, 20 mg/kg
# [16] = BALB/c, mouse, plasma, iv, 20 mg/kg
# [17] = BALB/c, mouse, red blood cells (RBC), iv, 20 mg/kg
# [18] = BALB/c, mouse, skeletal muscle, iv, 20 mg/kg
# [19] = BALB/c, mouse, small intestine, iv, 20 mg/kg
# [20] = BALB/c, mouse, spinal cord, iv, 20 mg/kg
# [21] = BALB/c, mouse, spleen, iv, 20 mg/kg
# [22] = BALB/c, mouse, thymus, iv, 20 mg/kg
# [23] = BALB/c, mouse, tumor (CT26), iv, 20 mg/kg
# [24] = plasma, 20 mg/kg IV-ext, tumor-bearing mice
# [25] = unchanged drug, 20 mg/kg IV-ext, tumor-bearing mice
structure (smiles),measurement,setting,value
CNCc1ccc(-c2cc(-c3nc(-c4ccc(S(=O)(=O)C(C)C)cc4)cnc3N)on2)cc1 [berzosertib],dose up to which plasma PK is dose-proportionate,[1],up to 240 mg/m^2
same,AUC(0-inf),[2]; [6],1110 µg·h/mL
same,Cmax,[2]; [6],164000 ng/mL
same,Kp,[2]; [6],74.5
same,Tmax,[2]; [6],60 min
same,AUC(0-t),"[2]; BALB/c, mouse, bone marrow, iv, 20 mg/kg, AUC0-t, 20 mg/kg IV, 0–1440 min",1060 µg·h/mL
same,AUC(0-inf),[2]; [7],4.52 µg·h/mL
same,Cmax,[2]; [7],627 ng/mL
same,Kp,[2]; [7],0.297
same,Tmax,[2]; [7],15 min
same,AUC(0-t),"[2]; BALB/c, mouse, brain, iv, 20 mg/kg, AUC0-t, 20 mg/kg IV, 0–1440 min",4.23 µg·h/mL
same,AUC(0-inf),[2]; [8],87 µg·h/mL
same,Cmax,[2]; [8],12900 ng/mL
same,Kp,[2]; [8],5.7
same,Tmax,[2]; [8],60 min
same,AUC(0-t),"[2]; BALB/c, mouse, draining lymph node, iv, 20 mg/kg, AUC0-t, 20 mg/kg IV, 0–1440 min",80.3 µg·h/mL
same,AUC(0-inf),[2]; [9],46.7 µg·h/mL
same,Cmax,[2]; [9],12100 ng/mL
same,Kp,[2]; [9],3.07
same,Tmax,[2]; [9],30 min
same,AUC(0-t),"[2]; BALB/c, mouse, esophagus, iv, 20 mg/kg, AUC0-t, 20 mg/kg IV, 0–1440 min",43.6 µg·h/mL
same,AUC(0-inf),[2]; [10],25.2 µg·h/mL
same,Cmax,[2]; [10],4280 ng/mL
same,Kp,[2]; [10],1.59
same,Tmax,[2]; [10],5 min
same,AUC(0-t),"[2]; BALB/c, mouse, fat, iv, 20 mg/kg, AUC0-t, 20 mg/kg IV, 0–1440 min",22.6 µg·h/mL
same,AUC(0-inf),[2]; [11],86.5 µg·h/mL
same,Cmax,[2]; [11],31600 ng/mL
same,Kp,[2]; [11],5.64
same,Tmax,[2]; [11],5 min
same,AUC(0-t),"[2]; BALB/c, mouse, heart, iv, 20 mg/kg, AUC0-t, 20 mg/kg IV, 0–1440 min",81.2 µg·h/mL
same,AUC(0-inf),[2]; [12],873 µg·h/mL
same,Cmax,[2]; [12],117000 ng/mL
same,Kp,[2]; [12],57.7
same,Tmax,[2]; [12],5 min
same,AUC(0-t),"[2]; BALB/c, mouse, kidney, iv, 20 mg/kg, AUC0-t, 20 mg/kg IV, 0–1440 min",821 µg·h/mL
same,AUC(0-inf),[2]; [13],387 µg·h/mL
same,Cmax,[2]; [13],79800 ng/mL
same,Kp,[2]; [13],25.5
same,Tmax,[2]; [13],5 min
same,AUC(0-t),"[2]; BALB/c, mouse, liver, iv, 20 mg/kg, AUC0-t, 20 mg/kg IV, 0–1440 min",363 µg·h/mL
same,AUC(0-inf),[2]; [14],216 µg·h/mL
same,Cmax,[2]; [14],45200 ng/mL
same,Kp,[2]; [14],13.9
same,Tmax,[2]; [14],5 min
same,AUC(0-t),"[2]; BALB/c, mouse, lung, iv, 20 mg/kg, AUC0-t, 20 mg/kg IV, 0–1440 min",198 µg·h/mL
same,AUC(0-inf),[2]; [15],116 µg·h/mL
same,Cmax,[2]; [15],20700 ng/mL
same,Kp,[2]; [15],7.79
same,Tmax,[2]; [15],30 min
same,AUC(0-t),"[2]; BALB/c, mouse, non-draining lymph node, iv, 20 mg/kg, AUC0-t, 20 mg/kg IV, 0–1440 min",111 µg·h/mL
same,AUC(0-inf),[2]; [16],15.1 µg·h/mL
same,Cmax,[2]; [16],13300 ng/mL
same,Kp,[2]; [16],1
same,Tmax,[2]; [16],5 min
same,Vd,[2]; [16],11.7 L/kg
same,half-life,[2]; [16],367 min
same,AUC(0-t),"[2]; BALB/c, mouse, plasma, iv, 20 mg/kg, AUC0-t, 20 mg/kg IV-ext, tumor-bearing mice",14.2 µg·h/mL
same,AUC(0-t),"[2]; BALB/c, mouse, plasma, iv, 20 mg/kg, AUC0-t, 20 mg/kg IV, 0–1440 min",14.2 µg·h/mL
same,AUC(0-t),"[2]; BALB/c, mouse, plasma, iv, 20 mg/kg, AUC0–360, plasma, 20 mg/kg IV-ext, tumor-bearing mice",9.85 µg·h/mL
same,clearance,"[2]; BALB/c, mouse, plasma, iv, 20 mg/kg, calculated using AUC0-∞, 20 mg/kg IV-ext, tumor-bearing mice",22.1 mL/min/kg
same,clearance,"[2]; BALB/c, mouse, plasma, iv, 20 mg/kg, calculated using AUC0–360, 20 mg/kg IV-ext, tumor-bearing mice",33.8 mL/min/kg
same,AUC(0-inf),[2]; [17],5.87 µg·h/mL
same,Cmax,[2]; [17],1690 ng/mL
same,Kp,[2]; [17],0.389
same,Tmax,[2]; [17],5 min
same,AUC(0-t),"[2]; BALB/c, mouse, red blood cells (RBC), iv, 20 mg/kg, AUC0-t, RBC, 20 mg/kg IV, 0–1440 min",5.53 µg·h/mL
same,AUC(0-inf),[2]; [18],41.7 µg·h/mL
same,Cmax,[2]; [18],9950 ng/mL
same,Kp,[2]; [18],2.77
same,Tmax,[2]; [18],15 min
same,AUC(0-t),"[2]; BALB/c, mouse, skeletal muscle, iv, 20 mg/kg, AUC0-t, Sk. Muscle, 20 mg/kg IV, 0–1440 min",39.4 µg·h/mL
same,AUC(0-inf),[2]; [19],209 µg·h/mL
same,Cmax,[2]; [19],31300 ng/mL
same,Kp,[2]; [19],12.7
same,Tmax,[2]; [19],15 min
same,AUC(0-t),"[2]; BALB/c, mouse, small intestine, iv, 20 mg/kg, AUC0-t, 20 mg/kg IV, 0–1440 min",181 µg·h/mL
same,AUC(0-inf),[2]; [20],2.15 µg·h/mL
same,Cmax,[2]; [20],307 ng/mL
same,Kp,[2]; [20],0.14
same,Tmax,[2]; [20],15 min
same,AUC(0-t),"[2]; BALB/c, mouse, spinal cord, iv, 20 mg/kg, AUC0-t, 20 mg/kg IV, 0–1440 min",2 µg·h/mL
same,AUC(0-inf),[2]; [21],306 µg·h/mL
same,Cmax,[2]; [21],39000 ng/mL
same,Kp,[2]; [21],20.6
same,Tmax,[2]; [21],120 min
same,AUC(0-t),"[2]; BALB/c, mouse, spleen, iv, 20 mg/kg, AUC0-t, 20 mg/kg IV, 0–1440 min",293 µg·h/mL
same,AUC(0-inf),[2]; [22],92.9 µg·h/mL
same,Cmax,[2]; [22],13500 ng/mL
same,Kp,[2]; [22],5.94
same,Tmax,[2]; [22],30 min
same,AUC(0-t),"[2]; BALB/c, mouse, thymus, iv, 20 mg/kg, AUC0-t, 20 mg/kg IV, 0–1440 min",84.5 µg·h/mL
same,Kp,"[2]; BALB/c, mouse, tumor (CT26), intravenous, 20 mg/kg",8.68
same,AUC(0-inf),[2]; [23],140 µg·h/mL
same,Cmax,[2]; [23],13100 ng/mL
same,Tmax,[2]; [23],60 min
same,AUC(0-t),"[2]; BALB/c, mouse, tumor (CT26), iv, 20 mg/kg, AUC0-t, 20 mg/kg IV, 0–1440 min",124 µg·h/mL
same,Cmax,"[2]; Plasma, 20 mg/kg IV, observed, mean (SD)",13.3 (4.91) μg/mL
same,AUC0-∞,"[2]; plasma, 20 mg/kg IV",906 µg·min/mL
same,Tmax,"[2]; plasma, 20 mg/kg IV",5 min
same,AUC0-t/dose,[2]; [24],42.7
same,AUC0-∞ /dose,[2]; [24],45.3
same,AUC0–360/dose,[2]; [24],29.6
same,AUCextrap,[2]; [24],5.75%
same,Tlast,[2]; [24],1440 min
same,0–24 h feces,[2]; [25],4.13 % dose
same,0–24 h urine,[2]; [25],48.4 % dose
same,efflux transporter substrate,[3],substrate
same,clinically associated toxicities,[4],"bone marrow toxicities including neutropenia, thrombocytopenia, leukocytopenia, lymphocytopenia, and anemia"
same,"fraction unbound at 24 h, 300 ng/mL",[5],0.028
same,"fraction unbound at 24 h, 100000 ng/mL",[5],0.0427
